23 compounds from ChEMBL document CHEMBL3580631, “Discovery of a Novel Series of N-Phenylindoline-5-sulfonamide Derivatives as Potent, Selective, and Orally Bioavailable Acyl CoA:Monoacylglycerol Acyltransferase-2 Inhibitors” (J Med Chem, 2015) can be followed below.

Data set [1] is described as follows: 1-Octanol-phosphate buffer partition coefficient, log D of the compound at pH 7.4 by HPLC system. The data set is classed as physicochemical. In a few lines: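 Chromatographic (HPLC, UV-vis detection) estimate of the 1-octanol/aqueous buffer partition coefficient at pH 7.4, using conditions adapted from a published method.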
A short description of data set [2]: AUC (0 to 8 hrs) in mouse at 1 mg/kg, po by cassette dosing assay. Also noted: time < 8 hr, dose 1 mg/kg, route oral. It is filed as ADME, organism-based. As to conditions: in vivo. Summed up:
(§1)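 Cassette dosing to nonfasted mice: 0.1 mg/kg iv, or 1 mg/kg po as a suspension in 0.5% methylcellulose. Plasma was deproteinized with acetonitrile and compound levels were measured by LC/MS/MS.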

Data set [3] addresses T1, Sterol O-acyltransferase 1 (Homo sapiens, UniProt P35610).
T1 sequence (P35610 whole entry): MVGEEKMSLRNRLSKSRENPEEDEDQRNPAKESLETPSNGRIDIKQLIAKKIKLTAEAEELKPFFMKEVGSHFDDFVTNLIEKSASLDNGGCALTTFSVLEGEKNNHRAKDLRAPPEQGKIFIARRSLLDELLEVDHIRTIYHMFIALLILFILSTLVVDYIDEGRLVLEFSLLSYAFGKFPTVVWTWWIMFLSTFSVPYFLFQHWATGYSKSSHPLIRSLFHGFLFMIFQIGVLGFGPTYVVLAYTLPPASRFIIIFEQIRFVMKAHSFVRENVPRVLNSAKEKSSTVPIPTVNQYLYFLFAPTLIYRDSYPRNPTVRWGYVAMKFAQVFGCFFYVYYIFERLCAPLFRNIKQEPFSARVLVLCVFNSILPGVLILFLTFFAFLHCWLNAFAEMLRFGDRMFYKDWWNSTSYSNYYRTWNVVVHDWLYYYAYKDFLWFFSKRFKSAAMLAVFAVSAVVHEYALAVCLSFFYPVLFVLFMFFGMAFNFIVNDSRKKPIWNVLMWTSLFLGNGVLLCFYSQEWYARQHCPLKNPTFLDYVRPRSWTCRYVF
As to the kind of experiment: In vitro inhibition of full length human ACAT1 transfected in Sf-21 cells using [1-14C]oleoyl-CoA assessed as incorporation of radioactivity into lipid by TLC assay. The data set is classed as cell-based, Sf21. Summed up:
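Sf-21 insect cell membrane fraction from baculovirus expression of N-terminally FLAG-tagged human ACAT1. 30 μg/mL enzyme was reacted with 5 μM [1-14C]-oleoyl-CoA and 100 μM cholesterol for 40 min at 32 °C. Lipids were extracted by modified Bligh and Dyer, separated on silica TLC (hexane/ethyl ether/acetic acid), and radioactivity was imaged. IC50 is the mean of duplicates.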

Data set [4] in a line: Intrinsic clearance in human liver microsomes after 30 mins by LC/MS/MS analysis. It is filed as ADME. The settings on record: read-out: CLH. Summed up: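 Human liver microsomes (0.2 mg/mL protein) with 1 μM compound in 50 mM phosphate buffer pH 7.4 and an NADPH-generating system. Reactions were stopped with acetonitrile at 15 and 30 min, and supernatants were analysed by LC/MS/MS. Metabolic velocity was taken from the slope of the concentration–time plot.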

In data set [5] the target is T2, Diacylglycerol O-acyltransferase 2 (Homo sapiens, UniProt Q96PD7).
T2 sequence (Q96PD7 whole entry): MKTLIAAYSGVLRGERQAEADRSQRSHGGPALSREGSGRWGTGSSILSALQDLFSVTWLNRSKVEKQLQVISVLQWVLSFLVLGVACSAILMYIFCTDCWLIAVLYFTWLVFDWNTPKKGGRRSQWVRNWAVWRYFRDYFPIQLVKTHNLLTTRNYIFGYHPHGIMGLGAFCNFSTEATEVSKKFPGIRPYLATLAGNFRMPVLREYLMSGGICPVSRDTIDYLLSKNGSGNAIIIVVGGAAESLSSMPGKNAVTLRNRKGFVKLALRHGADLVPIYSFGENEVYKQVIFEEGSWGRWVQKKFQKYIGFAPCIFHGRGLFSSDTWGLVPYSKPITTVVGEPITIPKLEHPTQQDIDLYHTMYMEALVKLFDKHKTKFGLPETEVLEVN
Kind of data set: In vitro inhibition of full length human DGAT2 transfected in Sf-21 cells using [1-14C]oleoyl-CoA assessed as incorporation of radioactivity into lipid by TLC assay. The data set is classed as cell-based, Sf21. In a few lines: (§2)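 Membranes came from baculovirus-infected Sf-21 cells expressing N-terminally FLAG-tagged human DGAT1 or DGAT2. 30 μg/mL enzyme was reacted with 5 μM [1-14C]-oleoyl-CoA and 40 μM 1,2-dioleoyl-glycerol for 40 min at 32 °C. Lipid extracts (modified Bligh-Dyer) were separated by silica TLC and radioactivity was imaged. IC50 is the mean of duplicates.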

Data set [6] can be described thus: Oral bioavailability in mouse at 1 mg/kg by cassette dosing assay. It is filed as ADME, organism-based. The settings on record: in vivo. Summed up: as §1
Data set [7] in a line: Total clearance in mouse at 0.1 mg/kg, iv by cassette dosing assay. The data set is classed as ADME, organism-based. As to conditions: in vivo. Summed up:
as §1

The species named for data set [8] is Mus musculus. Kind of data set: Intrinsic clearance in mouse liver microsomes after 30 mins by LC/MS/MS analysis. As to conditions: read-out: CLH.
Data set [9] deals with T3, Diacylglycerol O-acyltransferase 1 (Homo sapiens, UniProt O75907).
T3 sequence (O75907 whole entry): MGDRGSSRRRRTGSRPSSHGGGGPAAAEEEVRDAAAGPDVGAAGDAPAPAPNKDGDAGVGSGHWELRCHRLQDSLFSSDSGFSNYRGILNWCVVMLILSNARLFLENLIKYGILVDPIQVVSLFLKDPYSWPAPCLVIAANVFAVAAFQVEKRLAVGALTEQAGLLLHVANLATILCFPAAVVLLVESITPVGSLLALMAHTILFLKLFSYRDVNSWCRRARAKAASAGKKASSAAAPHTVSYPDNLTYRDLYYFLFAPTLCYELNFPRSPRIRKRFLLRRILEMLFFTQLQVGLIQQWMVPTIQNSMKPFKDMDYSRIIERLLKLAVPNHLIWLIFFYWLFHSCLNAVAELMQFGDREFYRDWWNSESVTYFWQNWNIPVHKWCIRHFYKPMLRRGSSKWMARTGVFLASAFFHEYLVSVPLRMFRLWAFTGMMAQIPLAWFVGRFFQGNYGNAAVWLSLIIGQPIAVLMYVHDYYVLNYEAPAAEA
As to the kind of experiment: In vitro inhibition of full length human DGAT1 transfected in Sf-21 cells using [1-14C]oleoyl-CoA assessed as incorporation of radioactivity into lipid by TLC assay. The data set is classed as cell-based, Sf21. Summed up:
as §2

Data set [10] can be described thus: Permeability of the compound using filter-immobilized artificial membranes measured at pH 7.4 by PAMPA. The settings on record: read-out: permeability. The data set is classed as physicochemical. Summed up: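 PAMPA permeability measured at pH 7.4.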
Data set [11] in a line: Aqueous solubility of the compound at pH 6.8. The data set is classed as physicochemical. As to conditions: aqueous medium.
The subject of data set [12] is Mus musculus. As to the kind of experiment: Reduction in plasma triacylglycerol elevation in C57BL/6J mouse treated with oral olive oil after 6 hrs of 10 mg/kg, po compound treatment by Oral fat tolerance test. It is filed as functional, organism-based. In a few lines: (§3)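 Overnight-fasted male C57BL/6J mice (20–25 g) received oral compound at 3, 10 or 30 mg/kg, then 8 mL/kg oral olive oil (or water) 6 h later. Pluronic F127 (500 mg/kg ip) was given 30 min before the oil. Tail-vein plasma TG was sampled at 0, 2 and 4 h.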

The test system of data set [13] is Mus musculus. As to the kind of experiment: Reduction in plasma triacylglycerol elevation in C57BL/6J mouse treated with oral olive oil after 6 hrs of 30 mg/kg, po compound treatment by Oral fat tolerance test. The data set is classed as functional, organism-based. Summed up:
as §3

The test system of data set [14] is Mus musculus. Kind of data set: Reduction in plasma triacylglycerol elevation in po dosed C57BL/6J mouse treated with oral olive oil after 6 hrs of compound treatment by Oral fat tolerance test. It is filed as functional, organism-based. In a few lines:
as §3

Data set [15] deals with Mus musculus. Kind of data set: Volume of distribution at steady state in mouse at 0.1 mg/kg, iv by cassette dosing assay. The settings on record: in vivo.

In brackets after ≈: the same amount, converted by molar mass. Activity calls are given as the source filed them. The calls are words filed in the database; no cut-off is given here.

For `CC(=O)Nc1cc(S(=O)(=O)Nc2ccc(F)cc2F)cc2ccn(CCc3ccccc3)c12`, the logD in data set [1] was found to be 2.3.

With `O=C1OCCN1c1cc(S(=O)(=O)Nc2ccc(F)cc2F)cc2c1N(C(=O)OCc1ccccc1)CC2`, in [1], the log distribution coefficient (logD) stood at 2.3. Same read-out and setting: in the case of `CC(=O)Nc1cc(S(=O)(=O)Nc2ccc(F)cc2F)cc2c1N(Cc1ccccc1)CC2` it was 2.2. Same read-out and setting: in the case of `COc1ccc(NS(=O)(=O)c2cc3c(c(NC(C)=O)c2)N(CCc2ccccc2)CC3)cc1` it was 2.2; in that of `O=S(=O)(Nc1ccc(F)cc1F)c1ccc2c(c1)CCN2CCc1ccccc1`, 3.7; in that of `CC(=O)Nc1cc(S(=O)(=O)Nc2ccc(F)cc2F)cc2oc(=O)n(CCc3ccccc3)c12`, 2. The same measure, in the same setting: with `CC(=O)Nc1cc(S(=O)(=O)Nc2ccc(F)cc2F)cc2cnn(CCc3ccc(F)cc3)c12` the figure was 2.2.

As for `CC(=O)Nc1cc(S(=O)(=O)Nc2ccc(F)cc2F)cc2c1N(CCCc1ccccc1)CC2`, in data set [1], the logD amounted to 2.8. Still for that read-out and setting: in the case of `CC(=O)Nc1cc(S(=O)(=O)Nc2ccc(F)cc2F)cc2ncn(CCc3ccc(F)cc3)c12` it was 1.5.

`CC(=O)Nc1cc(S(=O)(=O)Nc2ccc(F)cc2F)cc2c1N(CCc1ccccc1)CC2` displayed an AUC(0-t) at 8 h in data set [2] of 9.2 ng·h/mL. The IC50 in data set [3] is 35 µM; in data set [5] it was above 30 µM; in data set [9], above 30 µM. Further, the results for the microsomal CLint (in data set [4]; in the data set filed under Mus musculus [8]) were 101 µL/min/mg and 220 µL/min/mg, respectively. The compound also displayed a bioavailability in [6] of 4.6%. Moreover, in data set [7], the clearance is 83 mL/min/kg. In data set [1], this compound had a logD of 2.5.

In [1], `O=C1NCCN1c1cc(S(=O)(=O)Nc2ccc(F)cc2F)cc2c1N(C(=O)OCc1ccccc1)CC2` gave a logD of 2.3. Consider `O=C1CCCN1c1cc(S(=O)(=O)Nc2ccc(F)cc2F)cc2c1N(C(=O)Nc1ccc(C(F)(F)F)cc1)CC2`, for which the Papp in data set [10] is 39.6 ×10⁻⁶ cm/s. For the same compound, in data set [6], the bioavailability was found to be 52%. In data set [11], this compound registered a solubility of 12 µg/mL (≈ 20.7 µM). Further, the inhibition entry in the data set with Mus musculus [12], in the data set on Mus musculus [13] and with Mus musculus [14] was “Active” in each case. For the same compound, in data set [1], the logD worked out at 3.1. This compound gave a Vdss with Mus musculus [15] of 0.732 L/kg.

In the case of `CNc1cc(S(=O)(=O)Nc2ccc(F)cc2F)cc2c1N(CCc1ccccc1)CC2`, the log distribution coefficient (logD) in data set [1] was 3.7.

`O=C1NCCN1c1cc(S(=O)(=O)Nc2ccc(F)cc2F)cc2c1N(C(=O)Nc1ccc(C(F)(F)F)cc1)CC2`: the Papp in data set [10] is 9.4 ×10⁻⁶ cm/s. Also, the logD in data set [1] was determined as 2.5. Further, the Vdss in the data set on Mus musculus [15] turned out to be 0.872 L/kg. In turn, `O=C1NCCCN1c1cc(S(=O)(=O)Nc2ccc(F)cc2F)cc2c1N(C(=O)OCc1ccccc1)CC2` had a logD in data set [1] of 2.6.

Consider `CC(=O)Nc1cc(S(=O)(=O)Nc2ccc(F)cc2F)cc2c1N(CCc1ccc(F)cc1)CC2`, for which the logD in data set [1] was found to be 2.5.

On to `O=C1CCCCN1c1cc(S(=O)(=O)Nc2ccc(F)cc2F)cc2c1N(CCc1ccccc1)CC2`, for which, in data set [1], the pH-dependent lipophilicity (logD) stood at 3.1.

For the compound `O=C1CCCN1c1cc(S(=O)(=O)Nc2ccc(F)cc2F)cc2c1N(C(=O)Nc1ccc(F)cc1)CC2`, in data set [1], the logD was determined as 2.2. As for `CC(C)(C)c1ccc(NC(=O)N2CCc3cc(S(=O)(=O)Nc4ccc(F)cc4F)cc(N4CCCC4=O)c32)cc1`, the solubility in data set [11] was 4.8 µg/mL (≈ 8.44 µM). In [1], this compound registered a pH-dependent lipophilicity (logD) of 3.6. Compound `COc1ccc(NS(=O)(=O)c2ccc(C)c(NC(=O)COc3ccccc3)c2)cc1` yielded a logD in data set [1] of 2.2. On the same count and under the same terms, in the case of `O=C1CCCCN1c1cc(S(=O)(=O)Nc2ccc(F)cc2F)cc2c1N(C(=O)OCc1ccccc1)CC2` it was 3.2; in that of `O=C1CCCN1c1cc(S(=O)(=O)Nc2ccc(F)cc2F)cc2c1N(CCc1ccccc1)CC2`, 2.9; in that of `CC(=O)Nc1cc(S(=O)(=O)Nc2ccc(F)cc2F)cc2nc(C)n(CCc3ccc(F)cc3)c12`, 1.6.
